Measured values reported in ChEMBL document CHEMBL4270530, “Surmounting the resistance against EGFR inhibitors through the development of thieno[2,3-d]pyrimidine-based dual EGFR/HER2 inhibitors” (Eur J Med Chem, 2018).
Active and inactive are the calls of the source. The rule behind the calls is not given here.

Assays:
NCI-H1975 [1] = assay: Induction of apoptosis in human NCI-H1975 cells harboring EGFR T790M mutant assessed as increase in necrotic cells at 2.5 to 10 uM after 72 hrs by Annexin-V-FITC/propidium iodide staining based flow cytometry; format: functional, cell-based
Outline: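 NCI-H1975 cells grown in RPMI-1640 with 2 mM L-glutamine and 10% FBS, exposed 72 h to indicated concentrations. Harvested, ethanol-fixed on ice, PI-stained overnight at 4 °C. Flow cytometry on 20 000 cells/sample gave percent live, early apoptotic and late apoptotic/necrotic cells.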

[2] = biological target: T1, Epidermal growth factor receptor (Homo sapiens, UniProt P00533); assay: Inhibition of EGF-induced EGFR phosphorylation at Y1068 residues in EGFR over-expressing human A431 cells pretreated for 3 hrs followed by EGF-stimulation and measured after 10 mins by Western blot analysis
T1 sequence (P00533 whole entry): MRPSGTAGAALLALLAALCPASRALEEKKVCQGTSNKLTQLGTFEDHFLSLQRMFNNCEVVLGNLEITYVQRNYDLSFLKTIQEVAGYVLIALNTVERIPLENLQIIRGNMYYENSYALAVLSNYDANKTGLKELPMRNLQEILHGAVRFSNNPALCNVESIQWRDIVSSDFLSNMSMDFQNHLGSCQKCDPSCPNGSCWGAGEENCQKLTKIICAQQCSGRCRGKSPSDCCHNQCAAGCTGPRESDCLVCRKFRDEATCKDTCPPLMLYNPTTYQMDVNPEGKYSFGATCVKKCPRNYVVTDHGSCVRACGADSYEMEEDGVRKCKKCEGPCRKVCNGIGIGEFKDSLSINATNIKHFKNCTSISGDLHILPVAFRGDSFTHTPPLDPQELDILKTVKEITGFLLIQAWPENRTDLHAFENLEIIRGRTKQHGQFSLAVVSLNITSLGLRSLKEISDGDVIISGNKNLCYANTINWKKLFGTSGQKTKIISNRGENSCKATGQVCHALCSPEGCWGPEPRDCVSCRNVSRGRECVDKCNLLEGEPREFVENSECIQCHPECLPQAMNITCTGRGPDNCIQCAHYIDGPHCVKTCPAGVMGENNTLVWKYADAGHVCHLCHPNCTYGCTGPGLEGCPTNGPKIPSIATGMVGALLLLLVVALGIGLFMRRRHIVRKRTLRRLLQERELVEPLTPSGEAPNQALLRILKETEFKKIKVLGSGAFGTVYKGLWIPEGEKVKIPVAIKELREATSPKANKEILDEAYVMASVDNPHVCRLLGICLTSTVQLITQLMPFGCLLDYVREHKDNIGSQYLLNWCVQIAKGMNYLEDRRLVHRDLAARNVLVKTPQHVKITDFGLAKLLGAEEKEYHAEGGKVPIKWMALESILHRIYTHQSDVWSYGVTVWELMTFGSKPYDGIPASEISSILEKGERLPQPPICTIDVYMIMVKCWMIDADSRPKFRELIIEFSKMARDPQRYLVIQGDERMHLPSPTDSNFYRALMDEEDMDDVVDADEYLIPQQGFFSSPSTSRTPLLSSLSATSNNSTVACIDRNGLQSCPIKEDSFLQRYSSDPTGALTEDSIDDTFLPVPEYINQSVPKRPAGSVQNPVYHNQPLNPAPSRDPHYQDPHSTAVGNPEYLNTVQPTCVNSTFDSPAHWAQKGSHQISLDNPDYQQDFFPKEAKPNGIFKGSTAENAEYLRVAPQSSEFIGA
Outline: (§1)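 Overnight serum-starved A431 cells given indicated concentrations for 3 h, then 50 ng/ml EGF for 10 min. HEPES-buffer lysates resolved on 12% SDS-PAGE, transferred to nitrocellulose, blocked in 5% milk/TBST, probed with primary and HRP secondary antibodies, chemiluminescence read-out.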

[3] = test system: Epidermal growth factor receptor (Homo sapiens), P00533 [T790M]; assay: Inhibition of EGF-induced EGFR T790M mutant in human NCI-H1975 cells assessed as reduction in p70S6K phosphorylation at T389 residue at 2.5 to 10 uM pretreated for 2.5 hrs followed by EGF-stimulation and measured after 10 mins by Western blot analysis; format: cell-based
Sequence of Epidermal growth factor receptor (Homo sapiens), P00533 [T790M] (P00533 whole entry T790M): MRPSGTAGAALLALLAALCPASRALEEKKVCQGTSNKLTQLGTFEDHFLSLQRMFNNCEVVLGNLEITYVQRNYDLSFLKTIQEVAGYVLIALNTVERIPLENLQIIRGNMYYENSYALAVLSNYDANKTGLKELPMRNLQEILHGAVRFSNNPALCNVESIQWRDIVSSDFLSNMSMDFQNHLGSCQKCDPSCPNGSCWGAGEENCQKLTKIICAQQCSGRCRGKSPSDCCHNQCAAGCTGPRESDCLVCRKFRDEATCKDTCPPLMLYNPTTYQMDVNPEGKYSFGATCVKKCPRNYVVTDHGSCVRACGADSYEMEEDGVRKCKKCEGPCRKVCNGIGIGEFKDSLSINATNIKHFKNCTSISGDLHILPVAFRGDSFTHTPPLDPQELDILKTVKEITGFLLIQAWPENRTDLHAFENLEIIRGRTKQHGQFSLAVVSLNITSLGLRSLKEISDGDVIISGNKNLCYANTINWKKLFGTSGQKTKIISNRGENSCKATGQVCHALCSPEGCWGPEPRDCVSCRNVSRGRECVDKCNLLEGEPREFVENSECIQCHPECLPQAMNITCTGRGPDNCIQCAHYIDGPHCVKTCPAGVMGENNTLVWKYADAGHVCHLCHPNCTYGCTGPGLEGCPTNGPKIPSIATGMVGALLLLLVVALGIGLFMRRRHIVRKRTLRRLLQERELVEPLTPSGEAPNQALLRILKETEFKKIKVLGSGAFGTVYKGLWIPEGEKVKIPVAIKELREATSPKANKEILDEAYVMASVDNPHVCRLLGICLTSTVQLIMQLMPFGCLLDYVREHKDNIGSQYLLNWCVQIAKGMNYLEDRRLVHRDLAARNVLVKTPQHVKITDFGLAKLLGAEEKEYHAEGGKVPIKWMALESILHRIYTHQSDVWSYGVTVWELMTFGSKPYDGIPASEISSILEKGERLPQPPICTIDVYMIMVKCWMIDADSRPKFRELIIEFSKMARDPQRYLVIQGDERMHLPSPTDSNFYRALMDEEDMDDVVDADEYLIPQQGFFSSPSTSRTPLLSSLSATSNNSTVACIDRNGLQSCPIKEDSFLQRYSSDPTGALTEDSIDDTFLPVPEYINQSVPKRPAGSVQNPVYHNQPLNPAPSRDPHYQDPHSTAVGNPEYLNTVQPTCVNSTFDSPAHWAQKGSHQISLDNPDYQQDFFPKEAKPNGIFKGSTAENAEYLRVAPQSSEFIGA
Outline: (§2)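 Serum-starved overnight NCI-H1975 cells preincubated 2.5 h with compound, then stimulated with 50 ng/ml EGF for 10 min. Lysed in HEPES buffer, protein quantified, 12% SDS-PAGE, nitrocellulose transfer, milk blocking, HRP secondary, chemiluminescent detection.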

[4] = test system: Epidermal growth factor receptor (Homo sapiens), P00533 [T790M]; assay: Inhibition of EGFR T790M mutant in human NCI-H1975 cells assessed as reduction in p70S6K phosphorylation at T389 residue after 72 hrs by Western blot analysis; format: cell-based
Outline: (§3)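 Unstimulated NCI-H1975 cells exposed to indicated concentrations for 72 h. Lysates in HEPES buffer run on 12% SDS-PAGE, blotted to nitrocellulose and probed for AKT/S6K/S6 signalling with chemiluminescent detection; β-actin loading control.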

NCI-H1975 [5] = assay: Cytotoxicity against human NCI-H1975 cells harboring EGFR T790M mutant assessed as reduction in cell viability after 72 hrs by sulforhodamine B assay; format: functional, cell-based; conditions: NCI-H1975, 72 h
Outline: (§4)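 Cells seeded and grown 24 h, then exposed to 0.1% DMSO vehicle or 0.3125-20 μM compound for 72 h. Fixed with ice-cold 50% TCA (1 h, 4 °C), stained with 0.4% SRB 30 min at room temperature, dye solubilized in 10 mM tris base pH 10.5, OD read at 560 nm. Survival fraction = OD treated/OD vehicle; IC50 from triplicates of at least two independent experiments, mean ± SD.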

[6] = biological target: T1, Epidermal growth factor receptor; assay: Inhibition of EGF-induced EGFR signalling in EGFR over-expressing human A431 cells assessed as reduction in AKT phosphorylation at S473 residue at 2.5 to 10 uM pretreated for 3 hrs followed by EGF-stimulation and measured after 10 mins by Western blot analysis; outline: as §1
A-431 = assay: Cytotoxicity against human A431 cells over expressing EGFR assessed as reduction in cell viability after 72 hrs by sulforhodamine B assay; format: functional, cell-based; conditions: A-431, 72 h; outline: as §4
[7] = biological target: T2, Receptor tyrosine-protein kinase erbB-2 (Homo sapiens, UniProt P04626); assay: Inhibition of recombinant human N-terminal GST-tagged HER2 (679 to 1255 residues) expressed in baculovirus infected Sf9 cells using Poly-(Glu, Tyr) as substrate measured after 45 minutes by Kinase-Glo luminescent assay
T2 sequence (P04626 whole entry, the tested form may be a part): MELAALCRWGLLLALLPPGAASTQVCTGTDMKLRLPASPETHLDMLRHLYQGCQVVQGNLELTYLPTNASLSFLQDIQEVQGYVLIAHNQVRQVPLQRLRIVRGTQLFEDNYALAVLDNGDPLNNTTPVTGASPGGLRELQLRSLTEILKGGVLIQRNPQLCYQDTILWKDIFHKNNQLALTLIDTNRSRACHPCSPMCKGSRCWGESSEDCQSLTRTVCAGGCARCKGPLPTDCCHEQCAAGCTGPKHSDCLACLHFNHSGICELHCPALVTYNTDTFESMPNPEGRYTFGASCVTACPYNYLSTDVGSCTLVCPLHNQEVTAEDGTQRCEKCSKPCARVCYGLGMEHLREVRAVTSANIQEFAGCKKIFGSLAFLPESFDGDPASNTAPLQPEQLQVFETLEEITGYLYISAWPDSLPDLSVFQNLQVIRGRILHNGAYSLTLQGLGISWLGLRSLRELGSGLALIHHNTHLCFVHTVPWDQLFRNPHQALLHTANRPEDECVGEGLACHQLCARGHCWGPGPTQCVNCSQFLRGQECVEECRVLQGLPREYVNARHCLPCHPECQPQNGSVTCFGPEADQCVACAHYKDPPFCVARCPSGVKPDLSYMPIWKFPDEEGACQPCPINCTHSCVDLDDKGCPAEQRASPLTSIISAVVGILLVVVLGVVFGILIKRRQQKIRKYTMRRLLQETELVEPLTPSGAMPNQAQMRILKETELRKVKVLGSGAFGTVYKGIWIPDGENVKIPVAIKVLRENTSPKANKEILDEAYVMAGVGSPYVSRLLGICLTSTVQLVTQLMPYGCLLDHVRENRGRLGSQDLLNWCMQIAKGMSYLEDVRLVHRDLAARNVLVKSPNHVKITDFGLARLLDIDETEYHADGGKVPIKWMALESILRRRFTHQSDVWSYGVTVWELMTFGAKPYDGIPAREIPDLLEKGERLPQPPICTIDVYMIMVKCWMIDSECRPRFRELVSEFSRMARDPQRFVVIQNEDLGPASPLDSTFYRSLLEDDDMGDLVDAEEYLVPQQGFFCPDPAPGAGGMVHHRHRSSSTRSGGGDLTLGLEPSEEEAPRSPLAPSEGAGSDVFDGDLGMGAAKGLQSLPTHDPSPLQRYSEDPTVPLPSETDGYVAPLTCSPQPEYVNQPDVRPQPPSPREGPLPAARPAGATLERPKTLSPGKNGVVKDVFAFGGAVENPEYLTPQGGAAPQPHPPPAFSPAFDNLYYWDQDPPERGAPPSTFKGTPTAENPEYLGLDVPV

MDA-MB-361 [8] = assay: Cytotoxicity against human MDA-MB-361 cells over expressing HER2 assessed as reduction in cell viability after 72 hrs by sulforhodamine B assay; format: functional, cell-based; conditions: MDA-MB-361, 72 h; outline: as §4
[9] = test system: Epidermal growth factor receptor (Homo sapiens), P00533 [T790M]; assay: Inhibition of EGFR T790M mutant in human NCI-H1975 cells assessed as reduction in AKT phosphorylation at S473 residue after 72 hrs by Western blot analysis; format: cell-based; outline: as §3
NCI-H1975 [10] = assay: Induction of apoptosis in human NCI-H1975 cells harboring EGFR T790M mutant assessed as increase in apoptotic cells at 2.5 to 10 uM after 72 hrs by Annexin-V-FITC/propidium iodide staining based flow cytometry; format: functional, cell-based
[11] = biological target: T1, Epidermal growth factor receptor; assay: Inhibition of EGF-induced EGFR signalling in EGFR over-expressing human A431 cells assessed as reduction in ribosomal S6 phosphorylation at S235/236 residue at 2.5 to 10 uM pretreated for 3 hrs followed by EGF-stimulation and measured after 10 mins by Western blot analysis; outline: as §1
[12] = test system: Epidermal growth factor receptor (Homo sapiens), P00533 [T790M]; assay: Inhibition of EGFR T790M mutant in human NCI-H1975 cells assessed as reduction in ribosomal S6 phosphorylation at S235/236 residue after 72 hrs by Western blot analysis; format: cell-based; outline: as §3
MDA-MB-361 [13] = assay: Induction of apoptosis in human MDA-MB-361 cells after 24 hrs by Annexin-V-FITC/propidium iodide staining based flow cytometry; format: functional, cell-based
[14] = biological target: T1, Epidermal growth factor receptor; assay: Inhibition of recombinant human C-terminal His-tagged/N-terminal GST-tagged EGFR (668 to 1210 residues) expressed in baculovirus infected Sf9 cells using Poly-(Glu, Tyr) as substrate measured after 45 minutes by Kinase-Glo luminescent assay
[15] = test system: Epidermal growth factor receptor (Homo sapiens), P00533 [T790M]; assay: Inhibition of EGF-induced EGFR T790M mutant phosphorylation in human NCI-H1975 cells at 2.5 to 10 uM pretreated for 2.5 hrs followed by EGF-stimulation and measured after 10 mins by Western blot analysis; format: cell-based; outline: as §2
[16] = test system: Epidermal growth factor receptor (Homo sapiens), P00533 [T790M]; assay: Inhibition of EGF-induced EGFR T790M mutant in human NCI-H1975 cells assessed as reduction in AKT phosphorylation at S473 residue at 2.5 to 10 uM pretreated for 2.5 hrs followed by EGF-stimulation and measured after 10 mins by Western blot analysis; format: cell-based; outline: as §2
SK-BR-3 = assay: Cytotoxicity against human SKBR3 cells over expressing HER2 assessed as reduction in cell viability after 72 hrs by sulforhodamine B assay; format: functional, cell-based; conditions: SK-BR-3, 72 h; outline: as §4
[17] = biological target: T1, Epidermal growth factor receptor; assay: Inhibition of EGF-induced EGFR signalling in EGFR over-expressing human A431 cells assessed as reduction in p70S6K phosphorylation at T389 residue at 2.5 to 10 uM pretreated for 3 hrs followed by EGF-stimulation and measured after 10 mins by Western blot analysis; outline: as §1
[18] = test system: Epidermal growth factor receptor (Homo sapiens), P00533 [T790M]; assay: Inhibition of EGF-induced EGFR T790M mutant in human NCI-H1975 cells assessed as reduction in ribosomal S6 phosphorylation at S235/236 residue at 2.5 to 10 uM pretreated for 2.5 hrs followed by EGF-stimulation and measured after 10 mins by Western blot analysis; format: cell-based; outline: as §2
[19] = biological target: T1, Epidermal growth factor receptor; assay: Inhibition of EGF-induced EGFR signalling in EGFR over-expressing human A431 cells assessed as reduction in p70S6K phosphorylation at T389 residue at 5 to 20 uM pretreated for 3 hrs followed by EGF-stimulation and measured after 10 mins by Western blot analysis; outline: as §1
[20] = biological target: T1, Epidermal growth factor receptor; assay: Inhibition of EGF-induced EGFR signalling in EGFR over-expressing human A431 cells assessed as reduction in AKT phosphorylation at S473 residue at 5 to 20 uM pretreated for 3 hrs followed by EGF-stimulation and measured after 10 mins by Western blot analysis; outline: as §1
[21] = biological target: T1, Epidermal growth factor receptor; assay: Inhibition of EGF-induced EGFR signalling in EGFR over-expressing human A431 cells assessed as reduction in ribosomal S6 phosphorylation at S235/236 residue at 5 to 20 uM pretreated for 3 hrs followed by EGF-stimulation and measured after 10 mins by Western blot analysis; outline: as §1
[22] = biological target: T2, Receptor tyrosine-protein kinase erbB-2; assay: Inhibition of HER2 signalling in HER2 over-expressing human SKBR3 cells assessed as reduction in S6 phosphorylation at S235/236 residue at 2.5 to 10 uM after 72 hrs by Western blot analysis
Outline: (§5)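 SKBr3 cells (DMEM, 10% FBS) treated 72 h at indicated concentrations. HEPES-buffer lysates on 12% SDS-PAGE, nitrocellulose transfer, 5% milk/TBST block, immunoblotted for AKT/mTOR/S6 with HRP secondary and chemiluminescence; β-actin loading control.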

[23] = biological target: T2, Receptor tyrosine-protein kinase erbB-2; assay: Inhibition of HER2 signalling in HER2 over-expressing human SKBR3 cells assessed as reduction in AKT phosphorylation at S473 residue at 2.5 to 10 uM after 72 hrs by Western blot analysis; outline: as §5
[24] = biological target: T2, Receptor tyrosine-protein kinase erbB-2; assay: Inhibition of HER2 signalling in HER2 over-expressing human SKBR3 cells assessed as reduction in mTOR phosphorylation at S2448 residue at 2.5 to 10 uM after 72 hrs by Western blot analysis; outline: as §5

SMILES	IC50 (NCI-H1975 [5]) [µM]	IC50 (A-431) [µM]	IC50 [7] [µM]	IC50 (MDA-MB-361 [8]) [µM]	IC50 [14] [µM]	IC50 (SK-BR-3) [µM]	also measured
O=C(NCCN1CCOCC1)Nc1ccc(-c2cc3c(Nc4ccc(Oc5cccc(C(F)(F)F)c5)c(Cl)c4)ncnc3s2)cc1	4.2	1.45	1.2	3.5	0.0917	4.83	Activity (NCI-H1975 [1]): Active; inhibition [2]: Dose-dependent effect; inhibition [3]: Active; inhibition [4]: Dose-dependent effect; inhibition [6]: Active; inhibition [9]: Dose-dependent effect; Activity (NCI-H1975 [10]): Active; inhibition [11]: Active; inhibition [12]: Dose-dependent effect; Activity (MDA-MB-361 [13]): Dose-dependent effect; inhibition [15]: Active; inhibition [16]: Active; inhibition [17]: Active; inhibition [18]: Active
CS(=O)(=O)Nc1ccc(-c2cc3c(Nc4ccc(Oc5cccc(C(F)(F)F)c5)c(Cl)c4)ncnc3s2)cc1		5.25	19.2	9.86			
CS(=O)(=O)CCNCc1ccc(-c2ccc3ncnc(Nc4ccc(OCc5cccc(F)c5)c(Cl)c4)c3c2)o1	11.5	1.69		13.7		0.17	
O=[N+]([O-])c1ccc(-c2cc3c(Nc4ccc5c(cnn5Cc5ccccc5)c4)ncnc3s2)cc1		> 20		> 20			
O=C(Nc1ccc(-c2cc3c(Nc4ccc(Oc5cccc(C(F)(F)F)c5)c(Cl)c4)ncnc3s2)cc1)NC1CC1		2.34	37.1	3.83	0.112		
O=[N+]([O-])c1ccc(-c2cc3c(Nc4ccc(Oc5cccc(C(F)(F)F)c5)c(Cl)c4)ncnc3s2)cc1		1.72		3.65			
Nc1ccc(-c2cc3c(NCc4ccccc4)ncnc3s2)cc1		> 20		> 20			
O=[N+]([O-])c1ccc(-c2cc3c(NCc4ccccc4)ncnc3s2)cc1		4.87		> 20			
Nc1ccc(-c2cc3c(Nc4ccc(Oc5cccc(C(F)(F)F)c5)c(Cl)c4)ncnc3s2)cc1	13.9	11.4	1.5	5.85	0.0214	6	inhibition [19]: Active; inhibition [2]: Dose-dependent effect; inhibition [20]: Active; inhibition [21]: Active
CCOC(=O)Nc1ccc(-c2cc3c(Nc4ccc(Oc5cccc(C(F)(F)F)c5)c(Cl)c4)ncnc3s2)cc1		17		> 20			
O=C(O)/C=C\C(=O)Nc1ccc(-c2cc3c(Nc4ccc(Oc5cccc(C(F)(F)F)c5)c(Cl)c4)ncnc3s2)cc1		> 20		> 20			
CC(C)/C=C/C(=O)Nc1ccc(-c2cc3c(Nc4ccc(Oc5cccc(C(F)(F)F)c5)c(Cl)c4)ncnc3s2)cc1		0.23		> 20			
CC(=O)Nc1ccc(-c2cc3c(Nc4ccc(Oc5cccc(C(F)(F)F)c5)c(Cl)c4)ncnc3s2)cc1	12.7	10.5	0.879	10.5	0.0477	4.7	inhibition [22]: Active; inhibition [23]: Active; inhibition [24]: Active
